pIC50: −log10 of the molar value. Blank lines part the entries; values can stand above or below the molecule they belong to.
Assays:
[1] = biological target: T1, Angiotensin II receptor (AT-1) type-1 (Rattus norvegicus, UniProt P29089+P25095); experiment: Displacement of [125I]Sar1,Ile8-Ang2 from AT1 receptor in rat hepatic membrane; assay type: cell membranes, Liver
T1 sequence (P29089 whole entry): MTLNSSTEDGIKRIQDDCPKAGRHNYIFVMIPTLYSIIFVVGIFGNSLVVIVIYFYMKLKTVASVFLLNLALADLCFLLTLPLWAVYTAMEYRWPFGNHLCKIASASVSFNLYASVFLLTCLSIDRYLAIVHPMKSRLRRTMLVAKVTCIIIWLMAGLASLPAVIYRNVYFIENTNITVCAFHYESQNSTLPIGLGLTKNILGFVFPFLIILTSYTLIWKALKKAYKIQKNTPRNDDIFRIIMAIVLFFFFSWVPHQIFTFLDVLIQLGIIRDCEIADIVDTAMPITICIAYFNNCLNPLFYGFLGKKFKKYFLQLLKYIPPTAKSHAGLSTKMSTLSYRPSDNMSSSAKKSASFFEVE
T1 sequence (P25095 whole entry): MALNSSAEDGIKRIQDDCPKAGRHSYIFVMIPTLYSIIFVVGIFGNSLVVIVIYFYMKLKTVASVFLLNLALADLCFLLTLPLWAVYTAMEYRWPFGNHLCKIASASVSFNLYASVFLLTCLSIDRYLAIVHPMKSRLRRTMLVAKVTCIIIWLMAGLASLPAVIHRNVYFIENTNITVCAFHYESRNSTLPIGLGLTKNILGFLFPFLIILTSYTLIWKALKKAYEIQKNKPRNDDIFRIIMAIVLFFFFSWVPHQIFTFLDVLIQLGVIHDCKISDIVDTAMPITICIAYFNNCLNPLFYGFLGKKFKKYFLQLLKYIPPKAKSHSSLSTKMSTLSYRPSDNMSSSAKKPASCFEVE
Method in brief: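 Rat liver membranes from male Wistar rats, prepared by differential centrifugation (750g, then 50 000g), 25 µg protein per well in 50 mM Tris-HCl, 100 mM NaCl, 10 mM MgCl₂, 1 mM EDTA, bacitracin, PMSF, 0.1% BSA, pH 7.4. Nonspecific binding defined with 1 µM Ang II. Filtration read-out. IC50 given as mean ± SEM of three determinations.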

[2] = biological target: T2, Type-1 angiotensin II receptor (Oryctolagus cuniculus, UniProt P34976); experiment: Antagonist activity against AT1 receptor assessed as inhibition of Ang2-induced rabbit aortic strip contraction; assay type: functional
T2 sequence (P34976 whole entry): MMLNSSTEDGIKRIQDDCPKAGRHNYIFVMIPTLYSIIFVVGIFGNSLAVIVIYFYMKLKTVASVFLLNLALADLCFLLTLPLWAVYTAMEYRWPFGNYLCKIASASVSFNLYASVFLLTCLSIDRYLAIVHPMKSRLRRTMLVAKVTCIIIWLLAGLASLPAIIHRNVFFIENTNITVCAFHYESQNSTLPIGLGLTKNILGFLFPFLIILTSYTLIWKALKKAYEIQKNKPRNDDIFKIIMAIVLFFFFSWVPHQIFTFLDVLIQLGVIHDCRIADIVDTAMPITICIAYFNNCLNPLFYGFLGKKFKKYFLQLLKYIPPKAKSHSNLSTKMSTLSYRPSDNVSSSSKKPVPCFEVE
Method in brief: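 Rabbit aortic strips equilibrated 1 h, washed every 10 min. An Ang II cumulative curve was run, then 30 min washout. Antagonist or vehicle applied for 60 min before a submaximal (70-80%) Ang II challenge, 5 nM in controls. One antagonist concentration per tissue. Response read as % inhibition of contraction; IC50 derived from the regression line.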

[3] = Terminal half life in Sprague-Dawley rat at 3 mg/kg, iv; assay type: ADME, organism-based; set-up: dose 3 mg/kg, route intravenous; conditions: in vivo, read-out: beta t1/2 (converted)
Method in brief: (§1)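 Fasted Sprague-Dawley rats, 250-300 g, dosed orally or by tail-vein injection. Blood sampled at selected times and plasma analysed by HPLC. t1/2 (terminal), AUC, observed Cmax and tmax calculated from plasma concentration-time data.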

[4] = AUC in Sprague-Dawley rat at 3 mg/kg, iv; assay type: ADME, organism-based; set-up: dose 3 mg/kg, route intravenous; conditions: plasma; method in brief: as §1
[5] = Apparent permeability from apical to basolateral side of Caco-2 cell; assay type: ADME, cell-based; conditions: human
Method in brief: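 Caco-2 cells grown in DMEM with 10% FBS on polycarbonate supports, 15-21 days at 37 °C. Compound dosed apically at 10-100 µM final in HBSS with 1% DMSO, at 37 °C, apical-to-basolateral direction. Monolayer integrity checked by [¹⁴C]mannitol permeability. Transported compound measured by HPLC-MS; Papp calculated by equation.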

[6] = Oral bioavailability in Sprague-Dawley rat at 10 mg/kg, po; conditions: in vivo
[7] = Oral bioavailability in Sprague-Dawley rat at 30 mg/kg, po; assay type: ADME, organism-based; conditions: in vivo; method in brief: as §1
[8] = AUC in Sprague-Dawley rat at 30 mg/kg, po; assay type: ADME, organism-based; set-up: dose 30 mg/kg, route oral; conditions: plasma
Method in brief: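 Fasted Sprague-Dawley rats (250-300 g) given compound orally; blood sampled at selected times after dosing, plasma analysed by HPLC, and area under the plasma concentration-time curve calculated.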

[9] = Tmax in Sprague-Dawley rat at 30 mg/kg, po; assay type: ADME, organism-based; set-up: dose 30 mg/kg, route oral; conditions: in vivo; method in brief: as §1
[10] = Terminal half life in Sprague-Dawley rat at 30 mg/kg, po; assay type: ADME, organism-based; set-up: dose 30 mg/kg, route oral; conditions: in vivo, read-out: beta t1/2 (converted); method in brief: as §1
[11] = Cmax in Sprague-Dawley rat at 30 mg/kg, po; assay type: ADME, organism-based; set-up: dose 30 mg/kg, route oral; conditions: in vivo; method in brief: as §1

IC50 [1]: 54 nM
Compound: CCCc1nc2c(C)cc(C)nc2n1Cc1ccc(C2=C(C(=O)NS(C)(=O)=O)C(=O)c3ccccc32)cc1

IC50 [1]: > 300 nM
Compound: CCCCc1nc2c(C)cc(C)nc2n1Cc1ccc(-c2c(-c3nn[nH]n3)n(C)c(=O)c3ccccc23)cc1

pIC50 [2]: 8.34
half-life [3]: 13.2 min
IC50 [1]: 5.2 nM
AUC [4]: 630 ng·h/mL
Papp A→B [5]: 0.03 ×10⁻⁶ cm/s
bioavailability [6]: 0%
Compound: CCc1nc2c(C)cc(C)nc2n1Cc1ccc(-c2c(C(=O)O)n(C)c(=O)c3ccccc23)cc1

IC50 [1]: 139 nM
Compound: CCCc1nc2c(C)cc(C)nc2n1Cc1ccc(C2(CC(=O)O)CC(=O)c3ccccc32)cc1 (configuration not stated)

IC50 [1]: > 300 nM
Compound: CCCc1nc2c(C)cc(C)nc2n1Cc1ccc(-c2c(-c3nn[nH]n3)n(C)c(=O)c3ccccc23)cc1

IC50 [1]: 60 nM
Compound: C=C1C(C(=O)O)=C(c2ccc(Cn3c(CCC)nc4c(C)cc(C)nc43)cc2)c2ccccc21

IC50 [1]: 6.2 nM
Papp A→B [5]: 0.01 ×10⁻⁶ cm/s
Compound: CCCCc1nc2c(C)cc(C)nc2n1Cc1ccc(-c2c(C(=O)O)n(C)c(=O)c3ccccc23)cc1

IC50 [1]: 99 nM
Compound: CCCc1nc2c(C)cc(C)nc2n1Cc1ccc(C2=C(C(=O)O)C(C)c3ccccc32)cc1 (configuration not stated)

half-life [3]: 18 min
IC50 [1]: 7.7 nM
AUC [4]: 340 ng·h/mL
Compound: CCCc1nc2c(C)cc(C)nc2n1Cc1ccc(-c2c(C(=O)O)c(Cl)nc3ccccc23)cc1

IC50 [1]: 15 nM
Compound: CCCc1nc2c(C)cc(C)nc2n1Cc1ccc(C2=C(C(=O)O)C(O)(CC)c3ccccc32)cc1 (configuration not stated)

IC50 [1]: > 300 nM
Compound: CCc1nc2c(C)cc(C)nc2n1Cc1ccc(-c2c(-c3nn[nH]n3)n(C)c(=O)c3ccccc23)cc1

pIC50 [2]: 7.48
IC50 [1]: 11 nM
Compound: CCCc1nc2c(C)cc(C)nc2n1Cc1ccc(C2=C(C(=O)O)C(C)(O)c3ccccc32)cc1 (configuration not stated)

IC50 [1]: 55 nM
Compound: CCCc1nc2c(C)cc(C)nc2n1Cc1ccc(C2(C(C(=O)O)C(=O)O)CC(=O)c3ccccc32)cc1 (configuration not stated)

IC50 [1]: 53 nM
Compound: CCc1nc2c(C)cc(C)nc2n1Cc1ccc(C2=C(C(=O)O)C(=O)c3ccccc32)cc1

IC50 [1]: 47 nM
Compound: CCCc1nc2c(C)cc(C)nc2n1Cc1ccc(C2C(C(=O)O)=C(C)c3ccccc32)cc1 (configuration not stated)

IC50 [1]: 131 nM
Compound: CCCc1nc2c(C)cc(C)nc2n1Cc1ccc(C2=C(C(=O)NS(=O)(=O)c3ccccc3)C(=O)c3ccccc32)cc1

IC50 [1]: 5.7 nM
Compound: CCCc1nc2c(C)cc(C)nc2n1Cc1ccc(-c2c(C(=O)O)n(C)c(=O)c3ccccc23)cc1

pIC50 [2]: 7.89
half-life [3]: 19.8 min
IC50 [1]: 9 nM
AUC [4]: 500 ng·h/mL
Compound: CCCc1nc2c(C)cc(C)nc2n1Cc1ccc(-c2c(C(=O)O)c(C)nc3ccccc23)cc1

pIC50 [2]: 8.05
bioavailability [7]: 49%
AUC [8]: 4400 ng·h/mL
half-life [3]: 40.8 min
Tmax [9]: 30 min
IC50 [1]: 6.9 nM
AUC [4]: 890 ng·h/mL
half-life [10]: 60 min
Papp A→B [5]: 0.1 ×10⁻⁶ cm/s
Cmax [11]: 4200 ng/mL
Compound: CCc1nc2c(C)cc(C)nc2n1Cc1ccc(-c2c(-c3nn[nH]n3)cnc3ccccc23)cc1

pIC50 [2]: 8.48
half-life [3]: 16.8 min
IC50 [1]: 4.2 nM
AUC [4]: 520 ng·h/mL
Compound: CCCc1nc2c(C)cc(C)nc2n1Cc1ccc(-c2c(C(=O)O)c(N)nc3ccccc23)cc1

bioavailability [7]: 60%
AUC [8]: 74800 ng·h/mL
half-life [3]: 282 min
Tmax [9]: 30 min
AUC [4]: 12400 ng·h/mL
half-life [10]: 180 min
Papp A→B [5]: 1.15 ×10⁻⁶ cm/s
Cmax [11]: 27500 ng/mL
Compound: CCCCc1nc(Cl)c(CO)n1Cc1ccc(-c2ccccc2-c2nn[nH]n2)cc1 [LOSARTAN]

Reference: ChEMBL document CHEMBL1137307, “Further studies on imidazo[4,5-b]pyridine AT1 angiotensin II receptor antagonists. Effects of the transformation of the 4-phenylquinoline backbone into 4-phenylisoquinolinone or 1-phenylindene scaffolds” (J Med Chem, 2006)
